High-throughput results from PubChem.
thrombin 1536 – thrombin (human) inhibition; alpha-thrombin, Boc-VPR-AMC fluorogenic substrate cleavage; P00734; inhibition, % at 5 µM; hit rate 0.26% among 220,000; AID 1046;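 active = inhibition at or above 40%; inactive = inhibition below 40%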;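 note: 0% = enzyme with no compound and 100% = wells without enzyme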
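Material: human alpha-thrombin enzyme / Medium: pH 7.5 Tris (50 mM) with NaCl 150 mM, Tween 20 0.05% / Compound: single-point dosing at 5 µM, 0.2% DMSO / Incubation: enzyme reaction carried out at room temperature / Detection: AMC fluorescence, 355/460 nm / Read-out basis: percent inhibition scaled between no-compound controls and no-enzyme blanks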
FXIIa inh – blocks human coagulation factor XIIa protease activity; P00748; purified FXIIa, Boc-QGR-AMC fluorogenic substrate, 2 h; inhibition, % at 5 µM; hit rate 0.3% among 220,000; in the data active = inhibition above about 40%;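 note: 0% = enzyme with no compound and 100% = blank without enzyme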
KLK5 inh – blocks human kallikrein 5 protease activity. recombinant hK5, fluorogenic AMC substrate cleavage. inhibition, % at 5 µM. hit rate 0.59% among 210,000. AID 873;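 active = inhibition of 40% or more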;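 note: 0% = enzyme controls without compound and 100% = no-enzyme blanks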
TbHK1 inh – T. brucei hexokinase 1 inhibition; hit rate 0.11% among 220,000; inhibition, % at 10 µM; AID 1430; recombinant TbHK1, G6PDH-coupled NADH A340;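 active = inhibition of 50% or more in the single-dose primary screen; inactive = inhibition below 50%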
FXIa inh 1536 – blocks human coagulation factor XIa protease activity. P03951. purified FXIa, Boc-Glu-Ala-Arg-AMC fluorogenic substrate. inhibition, % at 5 µM. hit rate 0.14% among 220,000;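 active = inhibition of at least 40%; inactive = inhibition below 40%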;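 note: fluorescence of freed AMC excited at 355 nm; 0% = enzyme without compound and 100% = no enzyme blank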
Target sequence (P03951 19-387 limits assumed): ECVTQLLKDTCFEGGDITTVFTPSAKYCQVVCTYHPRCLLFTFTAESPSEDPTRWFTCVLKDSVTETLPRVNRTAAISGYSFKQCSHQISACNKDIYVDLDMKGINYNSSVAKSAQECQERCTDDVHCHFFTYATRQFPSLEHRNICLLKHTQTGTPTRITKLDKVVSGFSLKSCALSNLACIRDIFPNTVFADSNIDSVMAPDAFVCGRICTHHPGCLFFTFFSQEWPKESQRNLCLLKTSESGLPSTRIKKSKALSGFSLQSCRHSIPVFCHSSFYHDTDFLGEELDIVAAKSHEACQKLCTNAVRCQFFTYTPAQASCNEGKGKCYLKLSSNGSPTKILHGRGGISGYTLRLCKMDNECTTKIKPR
Target sequence (P03951 388-625 limits assumed): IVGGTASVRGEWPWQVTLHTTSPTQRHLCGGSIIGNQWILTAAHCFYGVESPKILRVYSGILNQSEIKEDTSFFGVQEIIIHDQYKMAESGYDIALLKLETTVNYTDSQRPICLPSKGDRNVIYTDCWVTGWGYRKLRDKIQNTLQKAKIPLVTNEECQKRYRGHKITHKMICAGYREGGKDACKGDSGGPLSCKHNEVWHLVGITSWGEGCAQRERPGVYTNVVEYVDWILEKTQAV
* = called active by the depositor; nt = not tested or not shown. An excerpt weighted towards active compounds, which were near 1.1% of everything screened.

SMILES	thrombin 1536	FXIIa inh	KLK5 inh	TbHK1 inh	FXIa inh 1536
COCCNC(=O)CC(NS(=O)(=O)c1ccc(C)cc1)c1ccco1 (centres undefined)	10.1	51.6*	46.4*	6.3	0.4
O=C(Cc1ccc([N+](=O)[O-])cc1)Nc1ccc(Cl)cc1	-17.4	3.8	1.6	-6.1	-2.8
COc1cc(CCC(=O)Nc2cccc(C(F)(F)F)c2)cc(OC)c1OC	41.4*	2.0	10.2	-1.2	3.9
Cc1ccc(-c2nnc(SCC(=O)Nc3cccc(C(=O)N4CCOCC4)c3)n2C)cc1	-8.5	6.2	-13.6	33.2	5.8
COCCNC(=O)c1ccccc1NC(=O)CSc1ccc(C)cc1	0.7	12.3	nt	-6.9	1.0
CC(O)CN=c1cc(-c2ccccc2)oc2ccc(Cl)cc12 (centres undefined)	15.0	16.3	68.0*	-48.8	-4.3
CC(Sc1nnc2ccccn12)C(=O)Nc1ccc(Cl)cn1 (centres undefined)	-6.4	16.9	-7.8	-1.4	0.8
O=c1c2ccccc2c(C=Nc2cccc(S(=O)(=O)NCc3ccco3)c2)c(O)n1-c1ccc(Cl)cn1	-8.3	13.3	11.7	4.0	3.8
O=C1NC(=Nc2ccccc2)S/C1=C/c1cccs1	5.6	45.2*	26.4	0.0	32.7
C=CCSc1nnc(-c2cc3c(-c4ccccc4)nn(C)c3s2)n1C	16.1	17.9	52.2*	-13.4	5.0
CCOC(=O)c1c(C)[nH]c(C)c1C(=O)COC(=O)/C=C/c1cccc(F)c1	12.4	37.8	52.2*	-2.0	8.0
COc1ccc(OC)c(C2CC(c3c(-c4ccccc4)c4cc(Cl)ccc4[nH]c3=O)=NN2S(C)(=O)=O)c1 (centres undefined)	3.3	8.5	42.1*	-9.7	0.2
Nn1c(SCC(=O)Nc2ccc(F)cc2F)nnc1-c1cccnc1	34.0	33.8	41.0*	10.2	9.8
CC(C)/C(=N\NS(=O)(=O)c1ccc(Br)cc1)c1cccs1	1.5	2.6	-17.0	-0.9	-3.3
CCOC(=O)C(=O)Nc1ccc(S(=O)(=O)Nc2ncccn2)cc1	20.9	3.1	16.6	1.9	3.6
COCCNC(=O)c1nn(-c2cc(OC)cc(OC)c2)c(=O)c2ccccc12	7.8	18.1	66.3*	-3.6	15.2
Cc1ccc(C)c(NC(=O)Cn2nnc(C(=O)Nc3c(C)cccc3C)c2N)c1	5.4	12.6	52.4*	20.9	-2.3
COc1ccc(NC(=O)C2CCCN(S(=O)(=O)c3cccc4cccnc34)C2)c(OC)c1 (centres undefined)	21.0	32.8	112.7*	6.9	12.8
COc1ccc(NC(=O)c2ccc(S(=O)(=O)N3CCOCC3)cc2)c(OC)c1	1.4	3.5	-14.2	5.3	-0.3
CS(=O)(=O)N1CCN(C(=O)c2c(F)cccc2F)CC1	0.3	16.9	7.2	0.0	5.8
CCCCCCc1nnc(N)s1	3.7	8.6	2.3	-7.2	1.7
c1ccc(OCCn2c(-c3ccco3)nc3ccccc32)cc1	5.2	16.9	5.1	2.9	6.8
CCC(=O)c1ccc(OCc2ccc(C(=O)OC)cc2)c(OC)c1	13.1	25.1	57.4*	-0.3	0.8
COc1cccc(N=C2SC(CC(=O)Nc3ccccc3)C(=O)N2Cc2ccccn2)c1 (centres undefined)	-8.6	9.7	1.4	2.3	-3.8
O=C1c2ccc(-c3ccc4c(c3)C(=O)N(CCO)C4=O)cc2C(=O)N1CCO	9.5	25.0	45.5*	-15.6	53.1*
SMILES	thrombin 1536	FXIIa inh	KLK5 inh	TbHK1 inh	FXIa inh 1536
O=C(CC(=O)NC1CCCCC1)N/N=C/c1ccccc1F	-12.3	3.9	-0.8	-8.0	0.4
Cc1cccc(N2CCN(C(=O)c3cc4c(=O)n(C)c5ccccc5c4n3C)CC2C)c1 (centres undefined)	24.7	nt	41.2*	-4.3	7.0
O=C(c1ccccc1)n1nc(-c2ccccc2)nc1NCc1ccco1	72.9*	9.9	15.3	-3.8	-1.1
O=C(O)CCCC(=O)N1N=C(c2ccccc2)CC1c1cccs1 (centres undefined)	6.9	25.1	24.1	-3.9	49.5*
O=C(c1ccccc1)c1nccc2ccccc12	-12.9	-4.9	-21.6	24.8	-6.1
O=C(Cn1nc([N+](=O)[O-])nc1Br)NC(c1ccccc1)c1ccccc1	1.2	23.1	8.9	4.3	21.6
CCCCOC(=O)Sc1nc2ccccc2o1	46.3*	12.8	-50.1	21.2	2.2
CC(NC(=O)Nc1nnc(C(F)(F)F)s1)(C(F)(F)F)C(F)(F)F	2.8	40.1*	-0.5	-2.3	19.9
CCOC(=O)C(=CNc1cccc(C)c1C)C(=O)OCC	45.1*	18.8	7.2	-18.5	-8.8
Cc1ccccc1C(=O)NC1CC(C)(C)NC(C)(C)C1	33.1	16.9	57.9*	4.9	2.8
CN(Cc1ccccc1)c1nc2c(c(=O)[nH]c(=O)n2C)n1CCCSc1ncccn1	4.6	51.6*	-17.5	-5.0	41.9*
Nc1c(C(=O)c2ccccc2O)cnn1-c1ccc(S(=O)(=O)N2CCOCC2)cc1[N+](=O)[O-]	-5.3	12.3	2.4	2.5	3.3
COc1ccc(CCNC(=O)C(=O)NCC2CCCO2)cc1OC (centres undefined)	28.9	15.0	50.6*	4.3	2.7
CCOc1ccccc1C(=O)Nc1ccc(-n2nncc2C(C)(C)C)cc1	-7.1	-0.4	-9.4	-1.0	-5.4
Cc1ccccc1CN1CCc2c(OCC(=O)N3CCCc4ccccc43)cccc2C1=O	0.7	9.3	53.3*	42.2	13.4
CCc1ccccc1NC(=O)c1nnn(CC(=O)Nc2cccc(C)c2)c1N	-9.6	-1.9	43.2*	9.3	-9.1
CC(c1ccccc1)C1CC(=O)N(c2cc(Cl)ccn2)C1=O (centres undefined)	1.4	7.1	2.5	-8.4	2.7
COc1cccc(/C(O)=C2/C(=O)C(=O)N(CCCN3CCOCC3)C2c2ccncc2)c1 (centres undefined)	0.9	-4.3	117.1*	-28.2	-3.2
CCc1ccc(NC(=O)COC(=O)CCc2nc3cc(S(=O)(=O)N(CC)CC)ccc3n2C)cc1	38.7	5.8	57.6*	-3.4	12.1
COC(=O)c1ccccc1NC(=O)CN(C)S(=O)(=O)c1ccc(OC)cc1	1.2	9.9	-3.2	2.6	2.2
Brc1ccc(-n2cc(-c3ccccc3)c3c(NN4CCOCC4)ncnc32)cc1	3.5	4.6	-6.9	-3.5	2.2
COc1cccc(/C(O)=C2/C(=O)C(=O)N(CCN3CCOCC3)C2c2cccnc2)c1 (centres undefined)	-2.3	13.8	-6.4	-23.8	10.5
N=C1C(c2ccccc2)=C(O)CN1c1cccc2ccccc12	-7.9	4.5	-0.9	-0.5	-4.3
Cc1ccc(NC(=O)CN(C)CC(=O)Nc2ccccc2-c2ccccc2)cc1	-2.4	7.8	21.7	-0.4	0.8
Cc1c(N2C(=O)/C(=C3/C(=O)N(C)c4ccccc43)SC2=S)c(=O)n(-c2ccccc2)n1C	6.1	20.4	-0.9	-4.3	6.5
OC(COc1ccc(CNCCc2ccccc2F)cc1)CN1CCCCC1 (centres undefined)	-5.6	12.4	nt	-5.2	0.0
CC(C)NS(=O)(=O)c1ccc(OCC(=O)N2CCCC2)cc1	2.1	18.7	-7.8	-1.9	11.7
COc1cc(OC)c(NC(=O)c2ccc3c(SCC(=O)O)c4c(nc3c2)CCCC4)cc1Cl	-11.4	5.2	-8.2	-0.9	-1.0
Cn1c(C(=O)N2CCCCCC2)cc2c(=O)n(C)c3ccccc3c21	-0.4	19.1	-13.1	-3.0	4.5
